According to the RNAGym collection of RNA variant scans (doi:10.1126/science.aae0568):
Fewer inactive variants are shown than the library holds.

B1: tRNA (parent)
chain: GUUCCGUUGGCGUAAUGGUAACGCGUCUCCCUCCUAAGGAGAAGACUGCGGGUUCGAGUCCCGUACGGAACG

Variants of: B1
Test: yeast fitness relative to wild type (ratio to wild type); higher = fitter; tRNA-Arg(CCU), competitive growth, 37 C, YPD
How it was run: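 Variants of the tRNA-Arg(CCU) gene, chemically synthesised with a 3% per-site mutation rate at 69 sites, were placed at the native genomic locus in Saccharomyces cerevisiae. The pooled strains were competed in YPD at 37°C for 24 hours in six parallel replicates. Gene amplicons from the start population and from each end population were read by 100-nucleotide paired-end sequencing. Darwinian fitness relative to wild type came from changes in genotype frequencies; genotypes needed ≥ 100 starting reads, and estimates < 0.5 were set to 0.5.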

Variant | yeast fitness
U16G C27A C31G A42G C61A | 0.543
A21U C24U C27A A37C A40U C49G | ≤ 0.5
G6C U13A A20U A21G A69U | ≤ 0.5
U3A G48A C49G | 0.574
C5G G6A G48A | ≤ 0.5
C22G A36C C61U | ≤ 0.5
U3G C30G | ≤ 0.5
C4A A37U A43G G58C C60G | 0.654
C4A U7C C27U U53A | ≤ 0.5
G23A C30U C33A G41C A42U | 0.555
C5A C31U C55U | 0.6
U2A G12A A21C G48C | ≤ 0.5
A20G U64G A70C | 0.619
C30G A37G A40C C55A G58C A65U A70U | 0.542
A14G C24G A36C A70C | ≤ 0.5
C4G U8G A21C | ≤ 0.5
A20G C27U A57C | ≤ 0.5
U3C C24A C62A A65C | ≤ 0.5
U13A A14U C22G A45U | 0.507
U13G G18A G39C A69U | ≤ 0.5
U3C U8C A14G U28G A36U C46U C61U | 0.549
G17A C30A C60G C62A | ≤ 0.5
U2C G25C A43U | 0.624
C5G G25A U28G G38C C62G C66U | ≤ 0.5

Variant | yeast fitness
C24G C55A | 0.66
U2A A45C | 0.933
C4U U7A U8A A65U | ≤ 0.5
U7A C24G C33U G41C | ≤ 0.5
U8G C27U G44C U47A C60U | ≤ 0.5
C5U C29U C31U U54G A65U G67A | ≤ 0.5
A36C C49G C61G C62G | ≤ 0.5
U2A U47G G50C | ≤ 0.5
U32G C61A C62A | 0.537
U13C U26C | 0.809
C4A G18A C27A A37C G56A G68U | ≤ 0.5
C49A A70U | 0.714
U16C A21U C29A U35A A43U C62U G68C | ≤ 0.5
U13A G18C A36G G41C U47A | ≤ 0.5
C31G G48C G58A | 0.821
G10A G18A C27G A37G G38A A57U | ≤ 0.5
G6C G12A C27U G39C G63A | ≤ 0.5
C4U G25A A69C | 0.761
U7A A21C U26A C30A A45G G52A | 0.547
A37C G67A | 0.696
C30G U53G G63A | ≤ 0.5
G12C C24U G48C A69C | ≤ 0.5
U2A C5G A42U | ≤ 0.5
U2G A21G U32C U59G C66U A70C | ≤ 0.5

Variant | yeast fitness
C11U A15G G18A C31A A36G C61G | 0.513
G23A C33U A69U | ≤ 0.5
U13A C61U A70G | 0.633
C4U C49U C55A | ≤ 0.5
U19C C29A U32G G58A A69G | ≤ 0.5
G6U C34U C61U | ≤ 0.5
C29G A37C G58A | ≤ 0.5
A20G A40U A45C A65U | ≤ 0.5
C11U G18A A43U | 0.533
A15C U32G | 0.504
G9A C29A C34A | 0.576
G18C C30U C31U G48A | ≤ 0.5
G17U C46G U54G | ≤ 0.5
U35A C55U | 0.564
A40U C46U | 1.08
U26G A36U U47G | 0.626
U3G G39A A40G | ≤ 0.5
G10A G18A C33U A37C A40U | ≤ 0.5
U16C A43C U54A | ≤ 0.5
C24G U47C | 0.688
A20C A45U | 0.8
C5G A21G U32C C62U A65U G68A | ≤ 0.5
U7C C30U G39C | ≤ 0.5
C22G C27A C49A G56C A65G | 0.746

Variant | yeast fitness
U3C U13A A45C G48A U64C | 0.57
C30U U32G A36G A37U U47A | 0.559
C11A U19G A36G U54C A69C | 0.54
U7C A15C A40G U53G | ≤ 0.5
C34G A45G C60U A69U | ≤ 0.5
C4G G6A C46U A69C | 0.536
G9A G10A C46G | ≤ 0.5
U2G A21G A65G | 0.663
U3G C11A G52A C66G G68C | ≤ 0.5
U7A G10A A15U G56A A69U | ≤ 0.5
A20U G25A C66U | 0.761
C11U C33G C60A | ≤ 0.5
U2C G38A C60G | 0.558
C22G C27A | 0.604
U2G G44A | 0.849
C30A C31A G38A C49U G52A C66U | ≤ 0.5
U8A C29U C30G | ≤ 0.5
C11U A57C G63A | ≤ 0.5
C30G G41C | 0.616
C5A A14C A15G C49A | 0.572
U2C C4G C27G U32A U35C C49A U59C | ≤ 0.5
C24G U26A A37G G48A | ≤ 0.5
C29A U35C G67A | ≤ 0.5
C49U C55U C61U | 0.559

Variant | yeast fitness
U2A A14C C30U C34G G51A | ≤ 0.5
A20C C24U C55U | ≤ 0.5
C34U G63C | ≤ 0.5
G9C C29G C34G C60G C62U | ≤ 0.5
U16C C33G C49A C55G G56C | ≤ 0.5
C29A C46U A70G | 0.711
C5G C46G C49U | 0.646
C33A A36C G48A C66G | ≤ 0.5
C22U G41A | 0.706
U16C U26C C33U G63C | ≤ 0.5
C4G U16C C31U G51A | 0.533
A42G C60A C62A | ≤ 0.5
A36C G67U | 0.596
A14U C34G A43C C62A A70U | ≤ 0.5
A20U G56A | 0.922
C30G A43U G48C C55A G63A | ≤ 0.5
U19A U47C | 0.925
U8C C22G C49U G63A U64C | ≤ 0.5
A40G C55G | 0.621
G6A C24G U35A G48C | 0.54
A20U A40U | 0.654
C29A U64C | 0.632
C27A A43G | 0.778
A15G C27U A69U | 0.808

Variant | yeast fitness
C5U C27U A37C | ≤ 0.5
G10C C30U G51A G63A | ≤ 0.5
C5G U47A C55A | 0.637
G6A A40U G56C | ≤ 0.5
C11G C34G U59C | ≤ 0.5
G6A C22U C27G A36G A43G | ≤ 0.5
U3C C24U C55G | ≤ 0.5
C4U A15C C27A C31U A43G C60A | 0.526
U19G A57G A70U | 0.731
A36C A45U | 0.591
U7A C33U | 0.592
G25C C29U C33A C49G | 0.714
G51A C62A | 0.561
G6A G9A A14U G63A | 0.747
G12C C27U C33A A45C U54A | ≤ 0.5
U19G C31A G39C C62G G68A | ≤ 0.5
C31U A37C A43U G50C A69U | ≤ 0.5
G6C G9C U54C | 0.603
C5U G10A G38C | ≤ 0.5
C22G C62A | 0.787
C4U C46U A70G | 0.772
A43U C62A | 0.702
U32G A70G | 0.628
U13A G58C A69U | 1.04

Variant | yeast fitness
U16A C61G C66G | ≤ 0.5
C24U U64C | 0.925
C11U U26G G56A | ≤ 0.5
A43U A57G | 1.01
A14C A15G G25C U32A A43C G63A A69C | ≤ 0.5
C46A U53C | 0.865
C5U C46A C66U | 0.663
A15C G18C A42C G51C A65C | ≤ 0.5
C4A G6A A69U | 0.623
C22A C24G A43G | ≤ 0.5
C5U C27U A37G A40C U47A | ≤ 0.5
G12C U19A C27G C49G C61U | ≤ 0.5
U7C C29G G44C | 0.567
A43U C62U A70C | 0.637
G58A G63A | 0.954
U16G A37U | 0.618
U3C A43U G44C U64C | 0.567
G9A C11U A42U U47C G51A A70C | ≤ 0.5
U3C C4U A15G U26A U32A C60G G67A | ≤ 0.5
A15G C31U U47G G58C C62U | ≤ 0.5
A40G U59C C60A U64A | ≤ 0.5
C29A U54A A57U | 0.535
A15C G58C | 0.575
